# Source: PubChem
# MrgX1 antagonist = antagonists of human MrgX1 receptor, primary screen, HEK293 cells, Fluo-4 calcium flux. Mas-related G-protein coupled receptor member X1 (Homo sapiens), Q96LB2. hit rate 1.3% among 310,000. BAM8-22 antagonism; stronger effect = lower value. B-score at 10 µM;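 active = calcium-response B-score plate-corrected more than 3 library SD below zero, starting fluorescence within 5 deviations, no agonist response on first addition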;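 also: peak minus trough fluorescence over baseline after final BAM8-22 challenge near maximal dose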
# Target sequence (Q96LB2 whole entry, looked up): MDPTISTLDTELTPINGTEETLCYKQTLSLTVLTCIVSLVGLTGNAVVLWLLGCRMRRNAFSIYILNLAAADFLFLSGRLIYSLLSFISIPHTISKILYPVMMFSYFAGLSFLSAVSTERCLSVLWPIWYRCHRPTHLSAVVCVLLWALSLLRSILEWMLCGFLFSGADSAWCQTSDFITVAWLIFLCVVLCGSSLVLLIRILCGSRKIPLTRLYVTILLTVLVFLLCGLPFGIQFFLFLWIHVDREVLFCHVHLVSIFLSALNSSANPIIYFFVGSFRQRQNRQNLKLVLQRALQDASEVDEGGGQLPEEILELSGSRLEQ
# RGS4 pot = RGS4 potentiators or activators, primary screen, cell-based, HEK293 M3R inducible RGS4, calcium flux | carbachol calcium flux Fluo4; stronger effect = lower value | hit rate 0.92% among 310,000 | B-score at 10 µM;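 active = B-score of the integrated calcium signal more than 4 SD below the library mean, with starting fluorescence not abnormally high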;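 also: negative B-score means reduced calcium response which marks RGS4 activation or potentiation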
#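 Reagent: ECmax carbachol challenge; Test system: M3R-expressing HEK293 line, RGS4 induced by doxycycline; Schedule: overnight RGS4 induction, 30 min dye load 37 °C, 20 min compound RT; Detection: calcium dye Fluo4 fluorescence; Read-out: Agonist-evoked peak-minus-minimum fluorescence over baseline, integrated ratio, B score.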
# MrgX1 ag = agonists of human MrgX1 receptor, primary screen, HEK293 cells, Fluo-4 calcium flux | Fluo-4 calcium fluorescence, agonist mode; stronger effect = higher value | hit rate 0.44% among 310,000 | Mas-related G-protein coupled receptor member X1 (Homo sapiens), Q96LB2 | B-score at 10 µM;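 active = calcium response B-score plate-corrected fluorescence ratio at least 3 library SD, with starting fluorescence B-score inside 5 SD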
#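 Test system: HEK293 cells stably expressing human MrgX1 receptor; amount: 15,000 cells per well; doses: compound delivered in addition one of three; times: overnight plating before 1 h dye loading; detection: Fluo-4 NW calcium-flux fluorescence, kinetic read; read-out basis: B-scored fluorescence response ratio; controls: positive and negative controls per plate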
# RGS4 block = RGS4 inhibitors, primary screen, cell-based, HEK293 M3R inducible RGS4, calcium flux; Regulator of G-protein signaling 4 (Homo sapiens), P49798; Fluo-4 calcium flux; stronger effect = higher value; triggered by carbachol at its EC20; B-score at 10 µM; hit rate 0.45% among 310,000; AID 463165, 2010;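 active = B-score, a plate-corrected calcium signal, over three deviations above library mean, with baseline fluorescence within five deviations of library mean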;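 also: RGS4 expression induced by doxycycline in cells with stable M3 receptor; B-score is computed from the integrated fluorescence ratio over baseline after carbachol; higher B-score means a larger calcium signal and so more RGS4 inhibition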
# Target sequence (P49798 whole entry, looked up): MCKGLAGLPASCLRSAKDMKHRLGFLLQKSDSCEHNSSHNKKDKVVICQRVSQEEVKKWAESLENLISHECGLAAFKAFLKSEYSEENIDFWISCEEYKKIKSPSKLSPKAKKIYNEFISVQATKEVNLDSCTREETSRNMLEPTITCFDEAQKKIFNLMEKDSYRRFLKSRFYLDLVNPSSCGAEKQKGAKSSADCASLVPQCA
# Lipid droplet = inhibitors of hepatocyte lipid droplet formation, primary screen, imaging, high-throughput imaging, BODIPY stain | AML12 mouse hepatocytes, oleate lipid droplets | inhibition, % at 6.5 µM | hit rate 0.4% among 240,000 | AID 1656, 2009;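 active = lipid droplet intensity inhibited by at least 50%, with more than 500 cells counted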
#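 System: AML12 hepatocytes (mouse). Probe or stimulus: oleic acid at 100 µM to induce lipid droplet formation. Times: overnight treatment with compound plus oleate. Detection: Image-based BODIPY and DAPI two-channel analysis. Evaluation: percent inhibition of filter-corrected integrated lipid droplet intensity per well.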
# MrgX1 allo act = positive allosteric modulators of MrgX1, primary screen, HEK293 cells, Fluo-4 calcium flux; Mas-related G-protein coupled receptor member X1 (Homo sapiens), Q96LB2; hit rate 0.63% among 310,000; B-score at 10 µM; AID 588675, 2011; FDSS; stronger effect = higher value;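 active = plate-corrected calcium response at least 3 library SD above typical, normal starting fluorescence, not activating the receptor alone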;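 also: compound read alongside a low EC10 to EC30 dose of BAM8-22 agonist; peak minus trough fluorescence over baseline measured at the second addition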
# RGS4 inh valid = enhanced carbachol calcium response, M3R/RGS4 cells, RGS4 inhibitor project, cell-based, validation screen, HEK293 M3R/RGS4, calcium flux | shares compounds with RGS4 block | carbachol calcium Fluo-4 fluorescence; carbachol added at its EC20; 0 = buffer wells, 100 = carbachol control | calcium response, % at 10 µM | hit rate 65% among 1,700 | AID 492999, 2010;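 active = duplicate-averaged calcium response above the buffer-only control mean plus 5 SD of those controls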;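 also: integrated fluorescence ratio F max minus min over baseline F0; higher response in RGS4-induced cells means RGS4 inhibition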
# RGS4 uninduced = carbachol calcium response in non-induced M3R cells, confirmation, counter-screen for RGS4 inhibitor project, cell-based, HEK293 M3R; AID 493000, 2010; shares compounds with RGS4 block; activity (percent), % at 10 µM; hit rate 20% among 1,900; carbachol calcium Fluo-4; submaximal (EC20) carbachol stimulus; buffer wells 0%, carbachol control wells 100%; call rule not given here;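 also: RGS4 induction absent so cells express M3R without RGS4; higher means more calcium signal and flags a non-specific hit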
# M3R basal Ca ctr = signal in non-induced cells without carbachol, RGS4 inhibitor counter-screen. shares compounds with RGS4 block. HEK293 M3R/RGS4 non-induced, Fluo-4 calcium, no carbachol; normalised: buffer wells 0%, carbachol wells 100%. calcium response (agonist-mode artifact), % at 10 µM. hit rate 22% among 1,900;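 active = duplicate-averaged calcium rise in uninduced cells above buffer wells' mean plus 5 SD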
# Starred values were filed as active, the others as inactive; i = inactive; . = no result shown. A selection: hits, their analogues and other compounds. The true share with any hit is near 3.8%.
SMILES,MrgX1 antagonist,RGS4 pot,MrgX1 ag,RGS4 block,Lipid droplet,MrgX1 allo act,RGS4 inh valid,RGS4 uninduced,M3R basal Ca ctr
O=C(CCN1CCN(c2ccccc2)CC1)c1ccc(Cl)cc1,i,i,i,24*,.,i,i,35%*,20%*
O=Cc1c(Cl)nc2ccccn2c1=O,i,i,i,4.8*,-1,i,22%*,i,i
CN1CCN(CCCC(=O)c2ccc(F)cc2)CC1,i,i,i,i,.,i,.,.,.
CCOC(=O)c1ccc(N2C(=O)c3n[nH]c(C)c3C2c2ccco2)cc1 (stereo not drawn),i,i,i,i,.,i,.,.,.
CC(C)CC(=O)/C(=C/c1ccc(N(C)C)cc1)n1cncn1,i,i,i,i,2,i,.,.,.
COC(=O)C1=C(C)OC(N)=C(C#N)C1c1cc2cc(C)ccc2nc1Cl (stereo not drawn),i,i,i,i,-3,i,.,.,.
CCOC(=O)c1ccc(N/C(=N\S(=O)(=O)c2ccc(F)cc2F)c2ccccc2)cc1,i,i,i,i,-16,i,.,.,.
Cc1onc(-c2ccccc2)c1NC(=O)N(CCC#N)Cc1cccs1,i,i,i,i,24,i,i,i,i
O=c1[nH]c2cc3c(cc2cc1CN(Cc1cccnc1)Cc1nnnn1Cc1ccco1)OCCO3,i,i,i,i,-13,i,i,i,i
COc1cc(/C=C2/SC(=S)N(Cc3ccccc3)C2=O)ccc1O,i,i,i,6.4*,4,11*,12%*,i,34%*
COc1cc(/C=C2/C(=O)NN(c3cccc(C)c3)C2=O)ccc1OC(=O)c1ccco1,i,i,i,6.8*,-7,i,16%*,31%*,i
Cc1[nH]c2ccccc2c1C(=O)CN1C(=O)NC(C)(c2ccc(Cl)cc2Cl)C1=O (stereo not drawn),i,i,i,10*,-17,i,30%*,i,56%*
Cc1cc(C(=O)N/N=C/c2ccc(N(C)C)o2)cs1,i,i,i,8.7*,-5,i,i,i,i
Cc1ccc(-c2csc(NC(=O)CSc3nc(C)cc(=O)[nH]3)n2)cc1,i,i,i,13*,-35,i,12%*,i,i
CCn1c(C)c(CS(=O)(=O)c2ccccc2)[nH]c1=O,i,i,i,6.7*,13,i,24%*,i,7.0%*
COc1ccc(C(=O)C2C(c3ccc(-c4ccccc4[N+](=O)[O-])o3)NC(=O)NC2(O)C(F)(F)F)cc1 (stereo not drawn),i,i,i,i,4,i,i,i,i
COc1ccc(-c2csc3ncnc(N4CCN(S(=O)(=O)c5ccc(Cl)s5)CC4)c23)cc1,i,i,i,i,.,i,.,.,.
COC(=O)CN1CCN(C(=O)c2ccc(F)cc2)c2ccccc2C1,i,i,i,i,.,i,.,.,.
CN(C)C(=S)SCCn1c(N)nc(N(C)C)nc1=O,i,i,i,i,0,i,.,.,.
C/C(=N/NC(=O)c1nnn(-c2nonc2N)c1-c1ccccc1)c1ccc2c(c1)OCO2,i,i,i,i,10,i,.,.,.
Cc1ccc(NC(=O)C(C)Sc2nnc(C)n2CC2CCCO2)cc1 (stereo not drawn),.,i,.,4.7*,-3,.,5.0%*,i,i
CC1(c2nnc(-c3ccc(F)cc3)o2)CC(c2c(Cl)cccc2Cl)=NO1 (stereo not drawn),i,i,i,i,.,i,.,.,.
CC1=NOC(=O)/C1=C/c1ccc(O)cc1,i,i,i,5.8*,-9,i,12%*,i,i
O=C1NC(=O)/C(=C/c2ccc(-c3cc(C(=O)O)ccc3Cl)o2)S1,i,i,i,6.2*,1,i,12%*,i,i
COc1ccc(S(=O)(=O)/N=C2/NC(=O)/C(=C\c3cc(OC)c(OC)cc3[N+](=O)[O-])S2)cc1,i,i,i,i,7,i,i,i,i
SMILES,MrgX1 antagonist,RGS4 pot,MrgX1 ag,RGS4 block,Lipid droplet,MrgX1 allo act,RGS4 inh valid,RGS4 uninduced,M3R basal Ca ctr
COc1ccc(C(=O)O)cc1NC(=S)NC(=O)c1ccc(-c2ccc(Cl)cc2)o1,.,i,.,4.8*,0,.,i,i,i
CSCCC(NS(=O)(=O)c1ccc2c(c1)c(=O)n(C)c(=O)n2C)C(=O)NC1CCN(Cc2ccccc2)CC1 (stereo not drawn),i,i,i,i,-2,i,.,.,.
COc1nc2c(c(-c3cc(Br)cs3)c1C#N)Cc1ccccc1-2,i,i,i,i,8,i,.,.,.
c1ccc2c(c1)nc(N1CCCCC1)c1ccccc12,i,i,i,7.6*,-4,i,54%*,84%*,i
COc1ccc(C2(O)CC3CCC(C2)N3c2cc(C)nc(-c3ccccc3)n2)cc1 (stereo not drawn),i,i,i,i,.,i,.,.,.
C#CCOc1ccc(/C=C2/C(=O)NN(c3ccc(F)cc3)C2=O)cc1OC,i,i,i,i,.,i,.,30%*,i
Cc1ccc(-c2nc(SC(C)C(=O)N3CCCC3)n[nH]2)cc1 (stereo not drawn),i,i,i,i,.,i,.,.,.
CCCC(C)NC(=O)COc1ccc(Sc2ccc(OCC(=O)NC(C)CCC)cc2)cc1 (stereo not drawn),i,i,i,i,-1,i,.,.,.
CN(C)S(=O)(=O)c1cccc(NC(=O)CCCSc2ccccc2)c1,i,i,i,i,-31,i,.,.,.
